Our source for the IC50 and GI50 values is ChEMBL document CHEMBL3779840, “Discovery of 2-((3-Amino-4-methylphenyl)amino)-N-(2-methyl-5-(3-(trifluoromethyl)benzamido)phenyl)-4-(methylamino)pyrimidine-5-carboxamide (CHMFL-ABL-053) as a Potent, Selective, and Orally Available BCR-ABL/SRC/p38 Kinase Inhibitor for Chronic Myeloid Leukemia” (J Med Chem, 2016).

In assay [1] the target is Mitogen-activated protein kinase 14 (Homo sapiens, UniProt Q16539). Description: Inhibition of full length recombinant GST-tagged human p38-alpha expressed in Escherichia coli. A digest of the protocol: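 IC50 values were determined with the Invitrogen SelectScreen biochemical kinase assay.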
Chain of Mitogen-activated protein kinase 14 (Q16539 whole entry): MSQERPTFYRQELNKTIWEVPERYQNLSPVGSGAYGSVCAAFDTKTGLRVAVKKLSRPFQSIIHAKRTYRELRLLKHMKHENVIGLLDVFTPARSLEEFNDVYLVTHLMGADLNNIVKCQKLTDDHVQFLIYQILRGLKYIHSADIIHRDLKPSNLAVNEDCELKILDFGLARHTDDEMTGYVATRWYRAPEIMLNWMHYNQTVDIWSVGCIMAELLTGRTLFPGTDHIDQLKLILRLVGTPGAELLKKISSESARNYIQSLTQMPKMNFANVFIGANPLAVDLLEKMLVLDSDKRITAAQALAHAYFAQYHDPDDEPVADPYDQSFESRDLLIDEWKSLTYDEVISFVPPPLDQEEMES
Assay [2] concerns the target Tyrosine-protein kinase HCK (Homo sapiens) (UniProt P08631). To be noted: BaF3.

The structures appear in SMILES notation.

Chain of Tyrosine-protein kinase HCK (Homo sapiens) (P08631 2-526 limits assumed): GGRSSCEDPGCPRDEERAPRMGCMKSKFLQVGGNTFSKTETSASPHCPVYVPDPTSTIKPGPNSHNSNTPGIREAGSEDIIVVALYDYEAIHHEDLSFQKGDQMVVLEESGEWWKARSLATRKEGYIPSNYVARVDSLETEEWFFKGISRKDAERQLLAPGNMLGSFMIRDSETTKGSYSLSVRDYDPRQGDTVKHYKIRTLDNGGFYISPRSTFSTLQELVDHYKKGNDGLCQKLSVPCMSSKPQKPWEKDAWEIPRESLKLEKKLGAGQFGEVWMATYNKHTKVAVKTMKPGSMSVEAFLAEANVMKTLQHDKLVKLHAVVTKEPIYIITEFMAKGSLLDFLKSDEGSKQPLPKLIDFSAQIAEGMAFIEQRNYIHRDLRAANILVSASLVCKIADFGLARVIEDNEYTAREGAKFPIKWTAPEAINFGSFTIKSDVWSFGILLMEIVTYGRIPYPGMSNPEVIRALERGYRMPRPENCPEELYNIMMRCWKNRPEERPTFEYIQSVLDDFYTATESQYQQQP

Regarding `CNc1nc(Nc2ccc(C)c(N)c2)ncc1C(=O)Nc1cc(NC(=O)c2cccc(C(F)(F)F)c2)ccc1C`, the 50% inhibitory concentration (IC50) in assay [1] stood at 62 nM. Halving of growth in assay [2] (GI50) required 980 nM.

For orientation: IC50 means the point on the concentration scale where inhibition reaches its midpoint. Usually GI50 stands for the concentration at which growth is held to half of that of the control. Low values mean greater sensitivity of the cells, high ones lower sensitivity of the cells.
